Test results from ChEMBL document CHEMBL1144875, “Desferrithiocin analogue based hexacoordinate iron(III) chelators” (2003).

Key:
[1] = tested on: Monkey; assay: Efficiency of chelation measured as net iron excretion/total iron-binding capacity of 300 umol/kg compound administered sc in monkeys; type: functional, Cercopithecidae
Summary of the method: (§1)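 Cebus apella monkeys iron-overloaded with iv iron dextran (~500 mg Fe/kg), rested ≥60 days. Dosed sc as aqueous suspension or sodium salt solution (DFO in sterile H2O, 1 mL/kg). Feces and urine collected at 24 h intervals from 4 days pre-dose to 5 days post-dose; iron by flame AA. Efficiency is 2-day post-dose iron minus 4-day baseline mean, divided by theoretical output. n = 4; mean ± SEM.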

[2] = tested on: Monkey; assay: Efficiency of chelation measured as net iron excretion/total iron-binding capacity of 300 umol/kg compound administered po in monkeys; type: functional, Cercopithecidae
[3] = tested on: Monkey; assay: Efficiency of chelation measured as net iron excretion/total iron-binding capacity of 150 umol/kg compound administered sc in monkeys; type: functional, Cercopithecidae; summary of the method: as §1
[4] = tested on: Rattus norvegicus; assay: Efficiency of chelation measured as net iron excretion/total iron-binding capacity of 300 umol/kg compound administered po in rats; type: functional
Summary of the method: (§2)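 Bile duct-cannulated male Sprague-Dawley rats (~450 g), anesthetized with sodium pentobarbital 55 mg/kg ip. Chelator given po or sc in 40% Cremophor RH-40/water. Bile collected every 3 h for 24 h, urine at 24 h; iron by flame AA. Net excretion is treated minus control. Theoretical output assumes 1:1 or 2:1 ligand/iron by denticity. n = 4; mean ± SEM.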

[5] = tested on: Rattus norvegicus; assay: Efficiency of chelation measured as net iron excretion/total iron-binding capacity of 300 umol/kg compound administered sc in rats; type: functional; summary of the method: as §2
[6] = tested on: Monkey; assay: Efficiency of chelation measured as net iron excretion/total iron-binding capacity of 75 umol/kg compound administered sc in monkey; type: functional, Cercopithecidae; summary of the method: as §1
[7] = tested on: Rattus norvegicus; assay: Efficiency of chelation measured as net iron excretion/total iron-binding capacity of 150 umol/kg compound administered sc in rats; type: functional; summary of the method: as §2
[8] = tested on: Rattus norvegicus; assay: Efficiency of chelation measured as net iron excretion/total iron-binding capacity of 150 umol/kg compound administered po in rats; type: functional; summary of the method: as §2
[9] = tested on: Monkey; assay: Efficiency of chelation measured as net iron excretion/total iron-binding capacity of 150 umol/kg compound administered sc in monkey; type: functional, Cercopithecidae; summary of the method: as §1
[10] = tested on: Monkey; assay: Efficiency of chelation measured as net iron excretion/total iron-binding capacity of 150 umol/kg compound administered po in monkey; type: functional, Cercopithecidae

SMILES | Efficiency [1] [%] | Efficiency [2] [%] | Efficiency [3] [%] | Efficiency [4] [%] | Efficiency [5] [%] | Efficiency [6] [%] | Efficiency [7] [%] | Efficiency [8] [%] | Efficiency [9] [%] | Efficiency [10] [%]
O=C(O)[C@H]1CSC(c2ccc(O)cc2O)=N1 | 5.3 | 5.3 | 5.6 | 2.9 | 2.1 |  |  |  |  | 
O=C(O)[C@H]1CSC(c2cc(CCCOCCCOCCCc3cc(C4=N[C@@H](C(=O)O)CS4)c(O)cc3O)c(O)cc2O)=N1 |  |  |  |  |  | 3.2 | 6.5 | 0.9 | 2.1 | 
CC(=O)N(O)CCCCCNC(=O)CCC(=O)N(O)CCCCCNC(=O)CCC(=O)N(O)CCCCCN [DEFEROXAMINE] |  |  |  |  |  |  | 2.8 | 1.1 | 5.5 | 0.1
